Compound activity (PubChem BioAssay)
Most compounds without a hit are left out; they make up all but 12% or so of the library.
WT yeast gro inh – growth inhibition of WT strain, primary screen, mitochondrial fusion inhibitor project, WT and mutant strains, chemical genetic; AID 1362, 2008; mitochondrial fusion phenotypic screen; actives 2.1% (n = 190,000); inhibition, % at 10 µM; in the data active means inhibition above about 58%; tested in S. cerevisiae
ABCG2 block – ABCG2 efflux pump inhibitors, primary screen, multiplex with ABCB1, IgMXP3 cells, flow cytometry; Broad substrate specificity ATP-binding cassette transporter ABCG2 (Homo sapiens), Q9UNQ0; JC-1 efflux; inhibition, % at 6.6 µM; actives 0.1% (n = 190,000);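 active means inhibition above 80%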;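 further: 0% = DMSO and 100% = nicardipine control wells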
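Read-out basis: Efflux inhibition in percent versus controls | Test system: ABCG2 IgMXP3 and barcoded ABCB1 CCRF-Adr cell mix | Quantity: 3 million cells/mL in well | Schedule: 10 min at 25 °C | Control set: Nicardipine as high control, DMSO as low control | Reagent: JC-1 as fluorescent efflux pump substrate | Signal: Flow cytometry of retained JC-1 fluorescence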
ABCB1 inh – ABCB1 efflux pump inhibitors, primary screen, cell-based, multiplex, flow cytometry, ABCG2 counter-screen; actives 0.067% (n = 190,000); CCRF-Adr cells, JC-1 efflux; ATP-dependent translocase ABCB1 (Homo sapiens), P08183; inhibition, % at 6.6 µM; in the data active means inhibition above about 40%;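 further: 0% = vehicle and 100% = reference inhibitor; higher value means more JC-1 retained so stronger ABCB1 efflux block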
L major viab – Leishmania major promastigote growth inhibition, primary screen. AID 1063, 2008. Leishmania major promastigotes, resazurin fluorescence viability. inhibition, % at 10 µM. actives 9% (n = 200,000); in the data active means inhibition above about 50%;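 further: promastigotes grown with compound for 44 hours at 28 °C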
RAM inhibit – inhibitors of the yeast RAM network, primary screen, dse1pr::URA3 reporter, 5-FOA selection | actives 1.8% (n = 190,000) | AID 868, 2007 | inhibition, % at 50 µM | S. cerevisiae dse1pr::URA3 reporter, 5-FOA growth OD615, 2 d; analog-sensitive cbk1-as2 kinase mutant strain;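 active means inhibition above a set limit, 3 SD over mean compound inhibition, cut at about 8.4% in these data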;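 further: 0% = DMSO-only wells with no growth and 100% = 10 µM 1-NA-PP1 full growth; inhibition rescues growth on 5-FOA so higher OD means more RAM inhibition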
An asterisk follows results filed as active; nt = no result given.

SMILES	WT yeast gro inh	ABCG2 block	ABCB1 inh	L major viab	RAM inhibit
Cc1ccc(NC(=O)C(=O)NCCN2CCN(C(=S)Nc3ccccc3)CC2)cc1	-1.4	-1.1	-0.6	-1.4	3.4
CCOC(=O)c1c(NC(=O)CC2Nc3ccccc3NC2=O)sc(C)c1C (stereo not drawn)	-34.0	1.8	nt	57.8*	3.2
COC(=O)/C=C1\OC(c2ccccc2)=CC1=O	-4.8	-5.7	-0.8	-2.8	-0.9
CCOC(=O)C(CCCCOc1cccc(CC)c1)C(=O)OCC	9.4	2.2	-0.1	45.2	1.1
CCSc1nnc(NC(=O)CSc2nnc(C)c(=O)n2N)s1	16.0	4.8	0.7	0.3	0.1
Cc1ccccc1Cn1c(O)c(N=NC(=S)Nc2ccccc2F)c2ccccc21	-8.4	-2.1	-0.9	76.1*	5.0
CCOc1ccc(C(=O)/C=C/c2cc(OC)c(OC)c(OC)c2)cc1	12.9	4.7	0.5	27.3	2.9
Cc1ccc(-c2nnc(CCC(=O)NCC3C4CC5CC(C4)CC3C5)o2)s1 (stereo not drawn)	14.6	10.3	3.0	6.2	-0.1
COc1ccc(S(=O)(=O)n2nc(C)cc2C)c(C)c1C	-2.2	2.7	0.7	50.1*	-0.8
C=CCN=c1scc(-c2ccc3c(c2)NC(=O)CO3)n1/N=C(\C)c1ccccn1	0.7	0.5	-0.2	57.3*	0.6
Cc1ccc(NC(=O)CSc2nnc(C(F)(F)F)n2C)cc1[N+](=O)[O-]	-31.8	1.2	-0.2	3.3	-1.0
O=C(COC(=O)c1cccc([N+](=O)[O-])c1)c1ccc(OCc2ccccc2)cc1	11.1	15.6	0.7	39.9	6.2
O=C(NCCc1ccncc1)Nc1ccc(Cl)c(Cl)c1	2.4	16.6	1.3	96.2*	-0.1
O=C(CCC(=O)OCc1ccc(Br)cc1)Nc1ccccc1	0.4	1.9	0.0	12.7	-0.3
Cn1c(Oc2ccccc2NCc2cc(Br)ccc2O)cc(=O)n(C)c1=O	16.5	1.7	0.2	99.0*	0.8
COc1ccccc1OCCOCCOc1ccc(C)cc1[N+](=O)[O-]	5.0	nt	nt	55.1*	1.0
Cc1cc(C)c(OCC(=O)Nc2nnc(-c3ccco3)o2)c(C)c1	59.1*	2.2	0.7	-2.1	4.2
CC(C)Sc1nnc([C@H](Cc2c[nH]c3ccccc23)NC(=O)OC(C)(C)C)o1	21.4	1.7	0.8	5.8	1.2
Cc1nc2ccc(NC(=O)C3CCN(S(=O)(=O)c4cccs4)CC3)cc2s1	-4.0	2.2	0.8	65.3*	0.3
Cc1ccccc1C(=O)NNC(=O)c1ccc(Br)cc1	9.7	1.5	0.7	-2.0	-0.6
S=C(NCCSCc1ccccc1Cl)Nc1ccccc1	66.6*	29.5	0.5	18.6	6.1
COc1cccc(Nc2nnc(SCC(=O)Nc3sccc3C(N)=O)s2)c1	-13.6	-0.6	-0.4	65.0*	3.5
COc1cc2c(C#N)c(N3CCc4ccccc4C3)nc(N)c2c(N)n1	6.8	-0.2	3.0	53.9*	1.1
CC(=O)NCCOc1cccc(OCCNC(C)=O)c1	5.9	15.1	2.0	1.1	0.2
O=C(CC1CCCCC1)N1CCCC(c2nc(-c3ccc(S(=O)(=O)N4CCCC4)cc3)no2)C1 (stereo not drawn)	38.1	2.2	1.6	54.8*	1.2
SMILES	WT yeast gro inh	ABCG2 block	ABCB1 inh	L major viab	RAM inhibit
COc1cc2c(cc1OC)C(c1ccc(-c3ccc(Cl)cc3Cl)o1)=NCC2	48.7	2.6	1.2	27.1	0.7
Cc1ccc(CNC(=O)C(Cc2ccccc2)NS(=O)(=O)c2cccs2)cc1 (stereo not drawn)	43.0	2.1	0.6	59.1*	1.6
CN(C)CCCN(Cc1ccccc1)C(=S)Nc1cccc(C(F)(F)F)c1	-8.7	39.1	0.3	59.6*	1.3
O=C(NC1=NCCS1)c1sc2cc(Cl)cc(Cl)c2c1Cl	15.3	-1.0	-0.5	75.8*	4.5
CCN(CC)S(=O)(=O)c1ccc(N2CCN(S(=O)(=O)c3ccc4c(c3)OCCO4)CC2)nc1	-12.5	-1.0	1.4	78.8*	4.0
Cc1ccc(Cn2cnc3c(cnn3-c3ccc(F)cc3)c2=O)cc1	8.4	-0.3	-0.2	-6.2	2.1
Clc1cccc(N/N=C/c2ccc(N3CCOCC3)s2)c1	48.9	-6.7	-1.6	10.5	1.6
CC(C)(C)NC(=O)c1nn(Cc2ccccc2)c(=O)c2ccccc12	-4.0	2.1	0.8	8.1	-0.2
CC1CC1c1ccc(/C=C(\C#N)C(=O)Nc2cc(Cl)ccc2Cl)o1 (stereo not drawn)	-6.9	0.8	0.0	5.9	8.7*
COc1ccc(C2CCCN2C(=S)Nc2cccc(Cl)c2C)cc1OC (stereo not drawn)	28.7	3.2	1.0	17.5	-0.5
Cc1ccc(NC(=S)N/N=C/c2ccc([N+](=O)[O-])s2)cc1	73.5	-12.4	-3.4	89.3*	0.4
Cc1ccc(-c2n[nH]c(=S)n2/N=C/C=C\c2ccccc2[N+](=O)[O-])cc1	nt	-2.3	-0.6	-2.2	1.9
COc1ccccc1CNC(=O)CN(CCc1ccccc1)S(C)(=O)=O	5.3	2.6	1.3	3.3	0.0
Cc1ccc(C2CC(c3ccc(C)cc3)n3nc(N)nc3N2)cc1 (stereo not drawn)	1.8	3.6	0.3	-1.1	-0.2
COc1ccc(S(=O)(=O)N2CCOCC2)cc1NC(=O)COC(=O)C1COc2ccccc2O1 (stereo not drawn)	-4.4	16.9	0.3	66.2*	0.5
CC(C)(C)n1nnnc1C(c1ccccn1)N1CCN(C(c2ccccc2)c2ccccc2)CC1 (stereo not drawn)	43.5	10.5	4.0	26.7	0.6
CSCCC(NC(=O)c1ccc(Br)cc1)C(=O)O (stereo not drawn)	-13.5	-0.5	-0.1	79.6*	0.1
Cc1ccc(C)c(N2CCN(c3nnnn3-c3ccccc3)CC2)c1	48.8	1.0	0.2	63.5*	2.8
CN(C)CCOc1nc(-c2ccccc2)nc2c1oc1ccccc12	13.7	6.5	1.9	99.8*	1.4
CCOc1ccccc1NC(=S)N1CCN(c2nc(-c3cccc(OC)c3)cs2)CC1	-1.1	2.3	0.7	17.2	4.5
COC(=O)c1cc(NC(=O)c2cccc([N+](=O)[O-])c2C)ccc1Cl	6.3	24.4	0.8	10.3	3.6
CC(C)NC(=O)CN(C(=O)CCC(=O)Nc1ccccn1)c1ccc(F)c(Cl)c1	-11.8	2.3	0.5	0.8	1.7
C/C(=N\N=C(/N)SC1CC(=O)N(c2ccc(Cl)cc2)C1=O)c1cccs1 (stereo not drawn)	59.5*	0.4	-0.5	21.7	0.1
O=C(NCc1cccnc1)c1csc2c1CCCC2	2.8	1.9	0.2	51.5*	0.3
Brc1ccccc1/C=N/Nc1ccc2ccccc2n1	68.6*	-21.3	-2.8	40.9	-0.8
